Source: ChEMBL document CHEMBL1123350, “Synthesis and beta-adrenergic receptor blocking potency of 1-(substituted amino)-3-(4-indolyloxy)propan-2-ols” (J Med Chem, 1986)

Experiments:
[1] = Distribution coefficient value of the compound; type: physicochemical; details: octanol/water
Method in brief: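 Shake-flask partition between 0.1 M potassium phosphate pH 7.4 and 1-octanol, each phase presaturated with the other. Compound at 0.1–1.0 mg/mL in buffer, shaken 30 min, left 10 min, spun 600g 10 min at room temperature. Aqueous-phase absorbance read before and after partition at a per-compound wavelength. D = (Aorig−Aextr)/(Aextr·f), with f the octanol:buffer volume ratio. Run twice.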

[2] = In vitro for binding affinity against beta adrenergic receptor in rat cerebellum; type: tissue-based
Method in brief: (§1)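 Male Sprague–Dawley rat cortex or cerebellum membranes, washed in HEPES–EDTA pH 7.5 and resuspended in NaCl–Tris–MgCl2 pH 7.5. Bound ligand collected by filtration and gamma-counted; isoproterenol 25 μM defines nonspecific binding. IC50 and Hill n by nonlinear regression; Ki by Cheng–Prusoff for the eutomer. Run at least twice.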

[3] = In vitro for binding affinity against beta adrenergic receptor in rat cortex; method in brief: as §1
Rattus norvegicus = species: Rattus norvegicus; assay: Hill coefficient value assayed against rat beta adrenergic receptor; method in brief: as §1

Compound: OC(CNCCc1ccc(Cl)c(Cl)c1)COc1cccc2[nH]ccc12 (stereo not given)
- logD [1]: 2.5
- Ki [2]: 11 nM
- Ki [3]: 6 nM
- Hill coefficient (Rattus norvegicus): > 0.9

Compound: OC(CNCc1ccccc1F)COc1cccc2[nH]ccc12 (stereo not given)
- logD [1]: 2
- Ki [2]: 45 nM
- Ki [3]: 60 nM
- Hill coefficient (Rattus norvegicus): > 0.9

Compound: OC(CNCCc1ccc(F)cc1)COc1cccc2[nH]ccc12 (stereo not given)
- logD [1]: 2
- Ki [2]: 4 nM
- Ki [3]: 5 nM
- Hill coefficient (Rattus norvegicus): > 0.9

Compound: COc1ccc(CCNCC(O)COc2cccc3[nH]ccc23)cc1OC (stereo not given)
- logD [1]: 1.1
- Ki [2]: 7 nM
- Ki [3]: 3 nM
- Hill coefficient (Rattus norvegicus): > 0.9

Compound: OC(CNCc1ccc(F)cc1)COc1cccc2[nH]ccc12 (stereo not given)
- logD [1]: 1.9
- Ki [2]: 80 nM
- Ki [3]: 125 nM
- Hill coefficient (Rattus norvegicus): > 0.9

Compound: OC(CNCCc1ccccc1)COc1cccc2[nH]ccc12 (stereo not given)
- logD [1]: 1.7
- Ki [2]: 4 nM
- Ki [3]: 5 nM
- Hill coefficient (Rattus norvegicus): > 0.9

Compound: CC(C)NCC(O)COc1cccc2[nH]ccc12 (stereo not given) [PINDOLOL]
- logD [1]: -0.3
- Ki [2]: 1 nM
- Ki [3]: 1 nM
- Hill coefficient (Rattus norvegicus): > 0.9

Compound: Nc1ccc(CCNCC(O)COc2cccc3[nH]ccc23)cc1 (stereo not given)
- logD [1]: 0.3
- Ki [2]: 22 nM
- Ki [3]: 25 nM
- Hill coefficient (Rattus norvegicus): > 0.9

Compound: CC(C)(CO)NCC(O)COc1cccc2[nH]ccc12 (stereo not given)
- logD [1]: -0.6
- Ki [2]: 2 nM
- Ki [3]: 2 nM
- Hill coefficient (Rattus norvegicus): > 0.9

Compound: O=[N+]([O-])c1ccc(CCNCC(O)COc2cccc3[nH]ccc23)cc1 (stereo not given)
- logD [1]: 1.5
- Ki [2]: 8 nM
- Ki [3]: 5 nM
- Hill coefficient (Rattus norvegicus): > 0.9
